Assay results as given in paper PMC9973464 (Haematologica, 2022).
“And” between values parts separate entries of the source, which are not always exact repeats. Identical values can stand only once.

Assays:
[1] = system: dogs; test: Pre-clinical toxicology study, daily oral gavage, dogs; type: in vivo; details: daily oral gavage for 14 days to 3 months
[2] = biological target: T1, FLT3 (Homo sapiens, UniProt P36888); test: Plasma inhibitory activity; type: cell-based
T1 sequence (P36888 610-943 limits assumed): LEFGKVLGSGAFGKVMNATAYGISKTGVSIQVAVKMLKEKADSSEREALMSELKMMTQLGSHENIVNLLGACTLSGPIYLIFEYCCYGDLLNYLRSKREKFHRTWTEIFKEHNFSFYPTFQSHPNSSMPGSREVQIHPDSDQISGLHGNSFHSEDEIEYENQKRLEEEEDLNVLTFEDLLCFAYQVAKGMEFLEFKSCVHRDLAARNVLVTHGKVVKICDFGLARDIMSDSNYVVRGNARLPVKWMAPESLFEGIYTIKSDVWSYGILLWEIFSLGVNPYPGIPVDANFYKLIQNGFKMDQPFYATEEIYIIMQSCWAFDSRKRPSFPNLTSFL
Summary of the method: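 Steady-state trough plasma was drawn before dosing on Cycle 1 day 15. An FLT3-ITD-expressing AML cell line was incubated in this plasma. FLT3 phosphorylation was quantified against baseline plasma and reported as % of baseline. Drug level in the same sample was measured by mass spectrometry. Reference curve: normal donor plasma spiked with test compound, Molm-14 cells 1 h, immunoblot for pFLT3.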

[3] = system: human platelets; test: In vitro platelet aggregation assay in platelet rich plasma; type: cell-based
[4] = system: lymphoma patients; details: target SYK; cited from earlier work
[5] = system: rats; test: Pre-clinical toxicology study, daily oral gavage, rats; type: in vivo; details: daily oral gavage for 14 days to 3 months
[6] = Phase Ib trial: plasma pharmacokinetics; type: in vivo, human
[7] = system: patients with R/R AML; test: Phase Ib trial: response and antileukemic activity; type: in vivo, human
Summary of the method: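 Multicenter, open-label phase Ib dose escalation (3+3) of oral single agent given QD or BID in 28-day cycles until progression or unacceptable toxicity. Started at 60 mg QD with 20 mg increments. Response was judged by Revised IWG AML criteria, with modifications.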

[8] = system: FLT3 isoforms; details: evaluation of additional kinases; cited from earlier work
[9] = system: patients with R/R AML; test: Phase Ib dose-escalation trial of oral mivavotinib: safety, DLT, MTD/RP2D; type: in vivo, human
[10] = system: R/R AML patients; details: cited from earlier work

Cn1cc(-c2nc(N[C@@H]3CCCC[C@@H]3N)c(F)c3c2C(=O)NC3)cn1 [mivavotinib]
dose at which GI mucosal hemorrhage was dose limiting [1]: ≥ 10 mg/kg
dose at which GI mucosal hemorrhage was present [1]: ≥ 3 mg/kg
in vivo FLT3 inhibition by PIA, comparison of dose levels ([2]; 80 mg BID, trough plasma): most effective FLT3 inhibition
consistent or sustained 90% FLT3 inhibition ([2]; 140 mg QD or 60 mg BID): neither selected RP2D, 140 mg QD or 60 mg BID, achieved a consistent or sustained 90% FLT3 inhibition
FLT3 inhibition ([2]; 140 mg QD, by Cycle 1 day 15, initial evidence): at least 90%
effect on platelet aggregation caused by adenosine diphosphate [3]: prevented aggregation
effect on platelet aggregation caused by collagen ([3]; 1.07 µM mivavotinib): prevented aggregation
inhibition of platelet aggregation ([3]; 0.107 mM mivavotinib): not observed
effect on platelet aggregation caused by collagen ([3]; 10.7 mM mivavotinib, collagen (2 mg/mL)): prevented aggregation
dose identified for expansion [4]: 100 mg QD
dose at which GI mucosal hemorrhage was present [5]: ≥ 30 mg/kg
dose proportionality of plasma exposure ([6]; dose ranges studied, 60-160 mg QD or 60-80 mg BID): generally dose proportional
Cmax ([6]; human, plasma, oral, 140 mg): 574 ng/mL and 1.07 µM
Tmax ([6]; human, plasma, po): 1 to 3 h
reduction in marrow blast percentage, range ([7]; 13 patients with FLT3 mutations): 22.5-98.6%
patients with PD ([7]; 33 response-evaluable patients): 5
patients with clinical benefit despite PD ([7]; 33 response-evaluable patients): 4
patients with stable disease ([7]; 33 response-evaluable patients): 19
complete responses (4 with incomplete count recovery) ([7]; 43 patients enrolled): 5
patients with a ≥50% reduction in peripheral blast count from baseline ([7]; BID dosing): 9 of 12
patients with a ≥50% reduction in peripheral blast count from baseline ([7]; QD dosing): 12 of 21
patients with a ≥50% reduction in peripheral blast count from baseline ([7]; across all dose levels): 21 of 33
objective responses with incomplete count recovery (CRi) ([7]; of 19 patients with FLT3 mutations treated at 120, 140, or 160 mg QD or BID): 3
activity against FLT3 isoforms [8]: 1.6 to 7.6 ng/mL
DLT ([9]; 60 mg BID, 8 patients): No episodes of DLT were observed
drug-related SAE gastric hemorrhage ([9]; 3 patients, who received 80 mg BID): 7%
maximum tolerated dose (MTD), BID dosing regimen ([9]; BID dosing regimen): 60 mg BID
recommended phase II dose (RP2D) ([9]; QD dosing regimen): 140 mg QD
maximum tolerated dose (MTD), QD dosing regimen ([9]; QD dosing up to 160 mg QD, per protocol): not reached
on-study deaths ([9]; after informed consent and ≤28 days after last dose): 26
patients with ≥1 TEAE assessed by the investigator as related to mivavotinib ([9]; all 43 patients): 84%
intracranial bleeding considered grade ≥3 ([9]; all doses): 4 patients
patients with GI tract bleeding considered grade ≥3 ([9]; all doses): 7 patients
patients with GI-related or central nervous system-related bleeding event leading to study discontinuation ([9]; all doses): 9 patients
patients with bleeding involving the GI tract ([9]; all doses): Thirteen
patients with intracranial bleeding ([9]; all doses): Seven
patients who discontinued mivavotinib due to a TEAE ([9]; all patients): 67%
patients with drug-related SAE ([9]; all patients): 28%
bleeding events leading to discontinuation considered related to mivavotinib ([9]; of 9 patients): 5
fatal grade ≥3 bleeding events ([9]; of eleven patients with grade ≥3 bleeding events): 2
median day of occurrence of all bleeding events ([9]; range -1 to 262): 22 days

CCc1nc(C(N)=O)c(Nc2ccc(N3CCC(N4CCN(C)CC4)CC3)c(OC)c2)nc1NC1CCOCC1 [gilteritinib]
median time to achieve best response [10]: 48 days
